How the values were obtained:
[1] = target: T1, Tyrosine-protein phosphatase non-receptor type 1 (Homo sapiens, UniProt P18031); experiment: Inhibition of PTP1B by pNPP hydrolase assay
T1 sequence (P18031 whole entry): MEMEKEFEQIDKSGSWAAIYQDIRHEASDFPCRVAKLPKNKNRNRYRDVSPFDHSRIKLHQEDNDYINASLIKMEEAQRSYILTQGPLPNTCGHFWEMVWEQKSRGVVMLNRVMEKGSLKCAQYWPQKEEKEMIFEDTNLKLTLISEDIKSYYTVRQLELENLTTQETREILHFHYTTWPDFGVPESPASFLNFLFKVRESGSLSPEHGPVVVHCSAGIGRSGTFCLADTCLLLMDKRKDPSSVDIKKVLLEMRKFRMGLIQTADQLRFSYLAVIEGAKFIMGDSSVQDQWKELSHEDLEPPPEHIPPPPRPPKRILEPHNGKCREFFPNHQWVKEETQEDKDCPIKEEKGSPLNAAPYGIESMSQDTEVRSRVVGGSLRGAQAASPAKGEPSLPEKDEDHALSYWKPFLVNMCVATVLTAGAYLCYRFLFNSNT
Method in brief: (§1)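 Enzyme activity (PTP1B or TCPTP) was measured by hydrolysis of p-nitrophenyl phosphate (pNPP), with {4-[4-(4-oxalylphenoxymethyl)-benzyloxy]-phenyl}-oxo-acetic acid as the reference inhibitor. IC50 was derived by regression analysis and reported as mean ± SD of three replications.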

[2] = target: T2, Tyrosine-protein phosphatase non-receptor type 2 (Homo sapiens, UniProt P17706); experiment: Inhibition of TCPTP by pNPP hydrolase assay; method in brief: as §1
T2 sequence (P17706 whole entry): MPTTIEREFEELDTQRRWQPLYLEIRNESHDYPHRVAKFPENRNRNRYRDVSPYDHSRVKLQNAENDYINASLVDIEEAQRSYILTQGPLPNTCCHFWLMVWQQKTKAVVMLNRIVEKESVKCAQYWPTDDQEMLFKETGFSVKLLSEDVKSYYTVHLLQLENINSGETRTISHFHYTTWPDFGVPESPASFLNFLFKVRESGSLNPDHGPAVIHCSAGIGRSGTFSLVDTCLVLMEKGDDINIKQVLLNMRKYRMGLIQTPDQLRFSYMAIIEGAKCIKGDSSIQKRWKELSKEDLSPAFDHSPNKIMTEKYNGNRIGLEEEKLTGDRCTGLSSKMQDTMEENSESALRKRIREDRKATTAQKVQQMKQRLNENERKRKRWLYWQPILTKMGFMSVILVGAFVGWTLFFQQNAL

[3] = target: T1, Tyrosine-protein phosphatase non-receptor type 1; experiment: Inhibition of PTP1B; method in brief: as §1
[4] = target: T3, Tyrosine-protein phosphatase non-receptor type 1 (Homo sapiens) (UniProt P18031); experiment: Inhibition of PTP1B at 20 uM by pNPP hydrolase assay
T3 sequence (whole entry): T1 sequence (P18031 whole entry)

[5] = Selectivity ratio of IC50 for TCPTP to IC50 for PTP1B

Compound | IC50 [1] [µM] | IC50 [2] [µM] | IC50 [3] [µM] | inhibition [4] [%] | Ratio IC50 [5]
CC(C)=C[C@@H]1C[C@](O)([C@H]2CC[C@@H]3[C@@H]2CC[C@H]2[C@@]3(C)CC[C@H]3C(C)(C)[C@@H](OC(=O)c4ccc(C(=O)O)cc4)CC[C@]23C)C(=O)O1 | 0.27 | 0.97 | – | – | –
COc1ccc(C(=O)O[C@H]2CC[C@]3(C)[C@H]4CC[C@H]5[C@@H](CC[C@@H]5[C@@]5(O)C[C@@H](C=C(C)C)OC5=O)[C@]4(C)CC[C@H]3C2(C)C)cc1 | 2.61 | 3.9 | – | – | –
CCCCC(=O)[C@H]1CC[C@]2(C)[C@H]3CC[C@H]4[C@@H](CC[C@@H]4[C@@]4(O)C[C@@H](C=C(C)C)OC4=O)[C@]3(C)CC[C@H]2C1(C)C | 4.14 | 11.8 | – | – | –
CC(C)=C[C@@H]1C[C@](O)([C@H]2CC[C@@H]3[C@@H]2CC[C@H]2[C@@]3(C)CC[C@H]3C(C)(C)C(NCc4cc(F)cc(F)c4)CC[C@]23C)C(=O)O1 (some centres undefined) | 11.6 | – | – | – | –
CC(C)=C[C@H]1C[C@@](O)([C@H]2CC[C@@H]3[C@@H]2CC[C@H]2[C@@]3(C)CC[C@H]3C(C)(C)[C@@H](O)CC[C@]23C)C(=O)O1 | 9.6 | – | 5.3 | – | –
COc1ccc(CNC2CC[C@]3(C)[C@H]4CC[C@H]5[C@@H](CC[C@@H]5[C@@]5(O)C[C@@H](C=C(C)C)OC5=O)[C@]4(C)CC[C@H]3C2(C)C)cc1 (some centres undefined) | – | – | – | 24 | –
COc1cccc(C(=O)O[C@H]2CC[C@]3(C)[C@H]4CC[C@H]5[C@@H](CC[C@@H]5[C@@]5(O)C[C@@H](C=C(C)C)OC5=O)[C@]4(C)CC[C@H]3C2(C)C)c1 | 2.08 | 12 | – | – | –
CC(C)=C[C@@H]1C[C@](O)([C@H]2CC[C@@H]3[C@@H]2CC[C@H]2[C@@]3(C)CC[C@H]3C(C)(C)[C@@H](OC(=O)c4ccc(C(=O)O)c([N+](=O)[O-])c4)CC[C@]23C)C(=O)O1 | 0.5 | 1.22 | – | – | –
CC(C)=C[C@@H]1C[C@](O)([C@H]2CC[C@@H]3[C@@H]2CC[C@H]2[C@@]3(C)CC[C@H]3C(C)(C)[C@@H](OC(=O)c4ccccn4)CC[C@]23C)C(=O)O1 | 2.36 | 5.14 | – | – | –
CC(C)=C[C@@H]1C[C@](O)([C@H]2CC[C@@H]3[C@@H]2CC[C@H]2[C@@]3(C)CC[C@H]3C(C)(C)[C@@H](OC(=O)c4ccc([N+](=O)[O-])cc4[N+](=O)[O-])CC[C@]23C)C(=O)O1 | 1.62 | 2.87 | – | – | –
CC(C)=C[C@@H]1C[C@](O)([C@H]2CC[C@@H]3[C@@H]2CC[C@H]2[C@@]3(C)CC[C@H]3C(C)(C)[C@@H](OC(=O)c4ccc([N+](=O)[O-])cc4)CC[C@]23C)C(=O)O1 | 1.42 | 5.1 | – | – | –
CC(C)=C[C@@H]1C[C@](O)([C@H]2CC[C@@H]3[C@@H]2CC[C@H]2[C@@]3(C)CC[C@H]3C(C)(C)C(=O)CC[C@]23C)C(=O)O1 | 13.1 | 34.1 | – | – | –
CC(C)=C[C@@H]1C[C@](O)([C@H]2CC[C@@H]3[C@@H]2CC[C@H]2[C@@]3(C)CC[C@H]3C(C)(C)[C@@H](OC(=O)c4cccc(C(=O)O)c4)CC[C@]23C)C(=O)O1 | 0.33 | 1.62 | – | – | 4.9
CC(C)=C[C@@H]1C[C@](O)([C@H]2CC[C@@H]3[C@@H]2CC[C@H]2[C@@]3(C)CC[C@H]3C(C)(C)[C@@H](O)CC[C@]23C)C(=O)O1 | 11.3 | – | 15.7 | – | –
CC(C)=C[C@@H]1C[C@](O)([C@H]2CC[C@@H]3[C@@H]2CC[C@H]2[C@@]3(C)CC[C@H]3C(C)(C)C(NCc4ccc([N+](=O)[O-])cc4)CC[C@]23C)C(=O)O1 (some centres undefined) | 6.58 | – | – | – | –
CCC(=O)[C@H]1CC[C@]2(C)[C@H]3CC[C@H]4[C@@H](CC[C@@H]4[C@@]4(O)C[C@@H](C=C(C)C)OC4=O)[C@]3(C)CC[C@H]2C1(C)C | 4.6 | 14.7 | – | – | –
CC(C)=C[C@@H]1C[C@](O)([C@H]2CC[C@@H]3[C@@H]2CC[C@H]2[C@@]3(C)CC[C@H]3C(C)(C)[C@@H](OC(=O)c4ccccc4[N+](=O)[O-])CC[C@]23C)C(=O)O1 | 1.96 | 3.38 | – | – | –
CC(C)=C[C@@H]1C[C@](O)([C@H]2CC[C@@H]3[C@@H]2CC[C@H]2[C@@]3(C)CC[C@H]3C(C)(C)[C@@H](OC(=O)c4cccc([N+](=O)[O-])c4)CC[C@]23C)C(=O)O1 | 1.7 | 2.26 | – | – | –
CC(=O)O[C@H]1CC[C@]2(C)[C@H]3CC[C@H]4[C@@H](CC[C@@H]4[C@@]4(O)C[C@@H](C=C(C)C)OC4=O)[C@]3(C)CC[C@H]2C1(C)C | 12.7 | – | – | – | –
CC(C)=C[C@@H]1C[C@](O)([C@H]2CC[C@@H]3[C@@H]2CC[C@H]2[C@@]3(C)CC[C@H]3C(C)(C)[C@@H](C(=O)c4ccccc4)CC[C@]23C)C(=O)O1 | 2.75 | 4.15 | – | – | –
COc1ccccc1C(=O)O[C@H]1CC[C@]2(C)[C@H]3CC[C@H]4[C@@H](CC[C@@H]4[C@@]4(O)C[C@@H](C=C(C)C)OC4=O)[C@]3(C)CC[C@H]2C1(C)C | 1.9 | 4.05 | – | – | –

From ChEMBL document CHEMBL1165949, “Dammaranes from Gynostemma pentaphyllum and synthesis of their derivatives as inhibitors of protein tyrosine phosphatase 1B” (Bioorg Med Chem, 2010)
